Measured values collected from several papers.
SLC10A2: Ileal sodium/bile acid cotransporter (SLC10A2, Homo sapiens, UniProt Q12908)
HRH3: Histamine H3 receptor (HRH3, Homo sapiens, UniProt Q9Y5N1)
Hypoxanthine-guanine-xanthine phosphoribosyltransferase: Hypoxanthine-guanine-xanthine phosphoribosyltransferase (Plasmodium falciparum, UniProt P20035)
CYP1B1: Cytochrome P450 1B1 (CYP1B1, Homo sapiens, UniProt Q16678)
DRD5: D(1B) dopamine receptor (DRD5, Homo sapiens, UniProt P21918)
WDR5: WD repeat-containing protein 5 (WDR5, Homo sapiens, UniProt P61964)
PDEB1: Class 1 phosphodiesterase PDEB1 (PDEB1, Trypanosoma brucei, UniProt Q8WQX9)

Compound | target | assay | conditions | Ki [µM]
CCCCNc1cc(C(=O)O)cc(S(N)(=O)=O)c1Oc1ccccc1 | SLC10A2 | transporter uptake, inhibitor |  | 225
CN(C)c1ccc(/C=C2\CCc3ccc(OCCCN4CCCCC4)cc3C2=O)cc1 | HRH3 | ligand displacement, radioligand | cell membranes | 0.149
O=c1c(O)c(NC[C@@H](CO)NCc2c[nH]c3c(O)ncnc23)c1=O | Hypoxanthine-guanine-xanthine phosphoribosyltransferase | enzyme activity, inhibitor | pH 7.4 | > 20
C#Cc1ccc2oc(-c3ccccc3)cc(=O)c2c1 | CYP1B1 | enzyme activity, inhibitor, fluorescence | 6 min, pH 7.6 | 0.54
CC(C)(C#N)c1cc(Cn2cncn2)cc(C(C)(C)C#N)c1 | SLC10A2 | transporter uptake, inhibitor |  | 402
O=C1c2ccccc2CCCN1CCCCN1CCN(c2ccccn2)CC1 | DRD5 | ligand displacement, radioligand |  | > 10
CCCc1ccc(OCCCCCN2CCCCC2)cc1 | HRH3 | ligand displacement, radioligand | cell membranes | 0.048
COc1ccc([C@@H]2Sc3ccccc3N(CCN(C)C)C(=O)[C@@H]2OC(C)=O)cc1 | SLC10A2 | transporter uptake, inhibitor |  | 211
CN(C)c1ccc(/C=C2\CCc3cc(OCCCN4CCCCC4)ccc3C2=O)cc1 | HRH3 | ligand displacement, radioligand | cell membranes | 0.07
C[C@H]1[C@H](NC(=O)/C(=N\OC(C)(C)C(=O)O)c2csc(N)n2)C(=O)N1S(=O)(=O)O | SLC10A2 | transporter uptake, inhibitor |  | 1850
CCOc1c(O)cc(Br)c2c1CN1CCc3cc(OCC(F)F)c(O)cc3[C@@H]1C2 | DRD5 | cell-free assay, radioligand |  | 0.082
Cc1nc(F)ccc1-c1cc(Cn2ccn(C)c2=N)cc(C(=O)NCc2ccc(Cl)c(Cl)c2)c1 | WDR5 | ligand displacement, FP |  | < 1e-06
c1cc2c(cc1OCCCCCN1CCCCCC1)CCC2 | HRH3 | ligand displacement, radioligand | cell membranes | 0.0645
CCCCN1CCC(COC(=O)c2ccc(N)c(OCF)c2)CC1 | Beta-2 adrenergic receptor (ADRB2, Homo sapiens, UniProt P07550) | cell-free assay, radioligand |  | > 10
COc1ccccc1N1CCN(CCCCN2CCc3ccccc3C2=O)CC1 | DRD5 | ligand displacement, radioligand |  | 6.86
O=c1cc([C@@H](CO)NCc2c[nH]c3c(O)ncnc23)o[nH]1 | Hypoxanthine-guanine-xanthine phosphoribosyltransferase | enzyme activity, inhibitor | pH 7.4 | > 20
COc1cc(O)c(CC=C(C)C)c2c1C(=O)CC(c1ccc(O)cc1)O2 (stereo not drawn) | CYP1B1 | enzyme activity, inhibitor, fluorescence | 15 min, pH 7.4 | 0.54
CN(C)c1ccc(/C=C/C=C2\CCc3ccc(OCc4ccc(OCCCN5CCCCC5)cc4)cc3C2=O)cc1 | HRH3 | ligand displacement, radioligand | cell membranes | 0.087
CCOC(=O)C1=C(COCCN)NC(C)=C(C(=O)OC)C1c1ccccc1Cl (stereo not drawn) | SLC10A2 | transporter uptake, inhibitor |  | < 100
COc1cc(CNC(=O)c2cccc(CNC3=NCCN3)c2F)cc(OC)c1 | WDR5 | ligand displacement, FP |  | 1.23

Compound | target | assay | conditions | Ki [µM]
COc1cc(O)c(CC=C(C)C)c(O)c1C(=O)/C=C/c1ccc(O)cc1 | CYP1B1 | enzyme activity, inhibitor, fluorescence | 15 min, pH 7.4 | 0.17
O=c1c(O)c(NCC[C@@H](CO)NCc2c[nH]c3c(O)ncnc23)c1=O | Hypoxanthine-guanine-xanthine phosphoribosyltransferase | enzyme activity, inhibitor | pH 7.4 | > 20
CN(C(=O)[C@@H]1Cc2ccccc2CN1C(=O)Cc1ccc(Cl)cc1)c1ccc(N2CCCCC2=O)cc1 | Coagulation factor X (F10, Homo sapiens, UniProt P00742) | enzyme activity, inhibitor, absorbance |  | 0.65
CCCc1ccc(OCCCCCN2CCCC(C)C2)cc1 (stereo not drawn) | HRH3 | ligand displacement, radioligand | cell membranes | 0.0384
O=C(NCc1cc(Cl)cc(Cl)c1)c1cccc(Cn2ccnc2)c1 | WDR5 | ligand displacement, FP |  | 0.681
C=C[C@H]1C[N@@]2CC[C@H]1C[C@H]2[C@H](O)c1ccnc2ccc(OC)cc12 | SLC10A2 | transporter uptake, inhibitor |  | 223
COc1ccc(C2=NN(C3CCCCCC3)C(=O)C3CC=CCC23)cc1-c1ccc(C(=O)N2CCC[C@@H]2C(N)=O)cc1 (mixture of isomers) | PDEB1 | enzyme activity, inhibitor |  | 0.501
Cc1nc(F)ccc1-c1cc(C(=O)NCc2ccc(Cl)c(Cl)c2)ccc1Cn1ccn(C)c1=N | WDR5 | ligand displacement, FP |  | > 5
O=C1c2ccccc2CCN1CCCCN1CCN(c2ccccn2)CC1 | DRD5 | ligand displacement, radioligand |  | 9.36
CN1CCN(CCCOc2ccc(Nc3nccc(NCc4ccccc4)n3)cc2)CC1 | HRH3 | ligand displacement, radioligand | cell membranes | 0.383
NS(=O)(=O)NC[C@@H](CO)NCc1c[nH]c2c(O)ncnc12 | Hypoxanthine-guanine-xanthine phosphoribosyltransferase | enzyme activity, inhibitor | pH 7.4 | > 20
C#Cc1cccc(-c2cc(=O)c3ccccc3o2)c1 | CYP1B1 | enzyme activity, inhibitor, fluorescence | 6 min, pH 7.6 | 0.16
COc1ccc(C2=NN(C3CCCCCC3)C(=O)C3CC=CCC23)cc1-c1ccc(C(=O)N2CC[C@@H](O)C2)cc1 (mixture of isomers) | PDEB1 | enzyme activity, inhibitor |  | 0.251
O=C1CN(CC[C@@H](CO)NCc2c[nH]c3c(O)nc(O)nc23)S(=O)(=O)N1 | Hypoxanthine-guanine-xanthine phosphoribosyltransferase | enzyme activity, inhibitor | pH 7.4 | > 20
C#Cc1cccc2oc(-c3ccccc3)cc(=O)c12 | CYP1B1 | enzyme activity, inhibitor, fluorescence | 6 min, pH 7.6 | 0.21
CCc1ccc(CCOc2ccc(CC3SC(=O)NC3=O)cc2)nc1 (stereo not drawn) | SLC10A2 | transporter uptake, inhibitor |  | < 100
CCCNc1nc2ccccc2n1Cc1ccc(Cl)cc1 | DRD5 | cell-free assay, radioligand |  | 5.66
NS(=O)(=O)c1cc(C2(O)NC(=O)c3ccccc32)ccc1Cl (stereo not drawn) | SLC10A2 | transporter uptake, inhibitor |  | 707
O=C1CCCc2ccc(OCc3ccc(OCCCN4CCCCC4)cc3)cc21 | HRH3 | ligand displacement, radioligand | cell membranes | 0.017
